For data set [1], the target named is Histone acetyltransferase p300 (Homo sapiens) (UniProt Q09472). The data set can be described thus: Inhibition of P300 in human 12Z cells assessed as reduction in H3K27ac expression at 0.01 to 100 uM for 24 hrs by western blot analysis. Format: cell-based. Conditions: dose 0.01-100 µM. The method in brief: (§1)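 Histones were acid-extracted from A-485-treated 12Z cells with 0.2 N HCl in the presence of sodium butyrate. Extracts were run on a 15% SDS-PAGE gel and blotted with H3K27ac (1:1,000) and total H3 (1:2,000) antibodies, with IRDye 800CW secondary and fluorescence imaging.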
Chain of Histone acetyltransferase p300 (Homo sapiens) (Q09472 whole entry): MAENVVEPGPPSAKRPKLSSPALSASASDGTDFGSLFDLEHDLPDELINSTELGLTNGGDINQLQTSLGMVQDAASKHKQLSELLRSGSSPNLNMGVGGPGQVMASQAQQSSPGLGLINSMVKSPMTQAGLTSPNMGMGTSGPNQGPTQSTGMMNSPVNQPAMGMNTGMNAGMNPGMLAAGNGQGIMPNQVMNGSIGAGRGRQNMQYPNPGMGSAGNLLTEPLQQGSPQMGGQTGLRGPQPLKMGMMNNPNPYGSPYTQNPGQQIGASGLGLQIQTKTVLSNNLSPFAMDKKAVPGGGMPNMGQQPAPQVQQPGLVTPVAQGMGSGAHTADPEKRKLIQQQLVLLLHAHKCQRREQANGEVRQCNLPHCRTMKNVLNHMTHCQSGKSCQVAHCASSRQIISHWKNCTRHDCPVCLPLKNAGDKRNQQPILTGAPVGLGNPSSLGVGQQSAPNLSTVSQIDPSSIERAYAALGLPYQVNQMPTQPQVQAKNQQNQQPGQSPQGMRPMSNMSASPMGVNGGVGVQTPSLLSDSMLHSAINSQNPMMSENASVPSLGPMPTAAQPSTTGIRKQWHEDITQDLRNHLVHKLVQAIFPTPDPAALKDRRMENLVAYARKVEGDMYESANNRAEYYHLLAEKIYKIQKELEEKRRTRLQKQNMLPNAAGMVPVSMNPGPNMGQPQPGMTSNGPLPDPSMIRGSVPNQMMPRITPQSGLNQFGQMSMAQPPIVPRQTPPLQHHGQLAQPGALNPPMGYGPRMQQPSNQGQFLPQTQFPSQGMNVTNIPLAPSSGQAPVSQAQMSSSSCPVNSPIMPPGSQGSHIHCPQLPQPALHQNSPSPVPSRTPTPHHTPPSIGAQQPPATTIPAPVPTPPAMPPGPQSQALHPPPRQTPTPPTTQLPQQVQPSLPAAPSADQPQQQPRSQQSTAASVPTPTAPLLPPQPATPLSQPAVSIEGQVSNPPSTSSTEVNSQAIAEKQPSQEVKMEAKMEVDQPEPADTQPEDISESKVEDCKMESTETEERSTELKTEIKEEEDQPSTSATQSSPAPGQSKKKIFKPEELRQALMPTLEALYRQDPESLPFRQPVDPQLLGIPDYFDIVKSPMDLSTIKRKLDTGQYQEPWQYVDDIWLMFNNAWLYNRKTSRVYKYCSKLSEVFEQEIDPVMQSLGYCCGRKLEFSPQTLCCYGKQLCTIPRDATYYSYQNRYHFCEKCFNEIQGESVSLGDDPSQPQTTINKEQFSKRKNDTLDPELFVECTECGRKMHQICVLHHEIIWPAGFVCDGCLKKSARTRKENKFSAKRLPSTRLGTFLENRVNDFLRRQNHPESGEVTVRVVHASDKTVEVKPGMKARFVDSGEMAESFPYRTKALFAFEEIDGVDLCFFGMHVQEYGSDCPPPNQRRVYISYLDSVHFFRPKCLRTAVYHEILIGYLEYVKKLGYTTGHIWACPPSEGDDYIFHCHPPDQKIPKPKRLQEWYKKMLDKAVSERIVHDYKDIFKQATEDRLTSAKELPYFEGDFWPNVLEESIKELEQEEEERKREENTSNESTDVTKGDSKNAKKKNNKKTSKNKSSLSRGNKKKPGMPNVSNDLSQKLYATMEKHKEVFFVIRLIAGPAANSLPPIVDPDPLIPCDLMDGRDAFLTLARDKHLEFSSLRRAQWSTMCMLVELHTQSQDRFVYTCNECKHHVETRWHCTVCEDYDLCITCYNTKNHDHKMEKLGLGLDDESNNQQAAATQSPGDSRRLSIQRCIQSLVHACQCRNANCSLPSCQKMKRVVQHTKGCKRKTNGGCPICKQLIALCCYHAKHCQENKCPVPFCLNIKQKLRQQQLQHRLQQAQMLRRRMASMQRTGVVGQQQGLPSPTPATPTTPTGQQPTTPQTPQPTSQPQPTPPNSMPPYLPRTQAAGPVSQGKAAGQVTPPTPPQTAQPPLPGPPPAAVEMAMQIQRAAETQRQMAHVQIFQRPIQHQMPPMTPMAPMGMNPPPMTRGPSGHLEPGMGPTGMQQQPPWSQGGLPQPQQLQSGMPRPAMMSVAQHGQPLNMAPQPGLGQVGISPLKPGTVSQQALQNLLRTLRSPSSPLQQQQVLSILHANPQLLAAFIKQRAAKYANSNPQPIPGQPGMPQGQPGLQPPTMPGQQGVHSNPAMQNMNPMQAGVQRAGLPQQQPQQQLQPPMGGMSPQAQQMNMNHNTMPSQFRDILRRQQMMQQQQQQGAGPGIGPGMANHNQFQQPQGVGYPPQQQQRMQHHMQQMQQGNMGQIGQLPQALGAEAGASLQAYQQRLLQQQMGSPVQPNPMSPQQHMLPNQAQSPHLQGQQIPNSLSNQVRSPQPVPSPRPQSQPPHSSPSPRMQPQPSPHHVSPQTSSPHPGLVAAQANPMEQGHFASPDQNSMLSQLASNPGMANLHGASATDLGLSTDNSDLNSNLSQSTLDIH

Data set [2] is described as follows: Cytotoxicity against human 12Z cells assessed as reduction in cell viability after 6 days by crystal violet staining based assay. Type of data set: toxicity. The method in brief:
(§2)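 12Z cells seeded at 100 cells/well and, after 24 h, treated with A-485 from 10 nM to 100 μM. After 6 days, colonies stained with crystal violet and counted.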

Data set [3] is described as follows: Cytotoxicity against human 12Z cells transfected with control shRNA assessed as reduction in cell viability after 6 days by crystal violet staining based assay. Type of data set: toxicity. The method in brief:
as §2

Data set [4] is described as follows: Cytotoxicity against human 12Z cells transfected with shARID1A assessed as reduction in cell viability after 6 days by crystal violet staining based assay. Format: functional. The following applies: 144 h. The method, boiled down: as §2
The test system of data set [5] is 12Z. Description: Inhibition of cell invasion in human 12Z cells transfected with shARID1A at 10 to 100 nM after 24 hrs by transwell invasion assay. Format: functional, cell-based. Conditions: dose 10-100 nM. The method in brief: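 12Z cells were siRNA-transfected and drug added 24 h later. At 48 h, 30,000 cells in 0.3 mg/mL Matrigel were seeded on Matrigel-coated 8 μm transwells, with serum-free medium on top and 5% FBS medium below, drug in both chambers. After 16 hr, cells were stained with calcein-AM, unmigrated cells were removed, and five fields/well were imaged and counted.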

For data set [6], the system named is 12Z. The data set can be described thus: Inhibition of cell migration in human 12Z cells transfected with shARID1A at 31 to 316 nM after 24 hrs by Matrigel based analysis. Type of data set: functional. Conditions: dose 31-316 nM, in the assay text read “culture-insert gap assay” for “Matrigel based analysis”. The method in brief:
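12Z cells (4,000/well) in 4-well culture inserts were transduced with control or shARID1A lentivirus (MOI 100). Serum-free medium with drug or vehicle was added after 24 hr, and inserts were removed at 16 hr. Front distances at 16 points were imaged at 0 and 24 hr, and migration was taken as the 0 h minus 24 h mean distance.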

The test system of data set [7] is 12Z. Description: Induction of anchorage-dependent cell death in human 12Z cells assessed as increase in caspase3/7 level at 100 nM after 24 hrs by caspase-Glo 3/7 assay. Format: functional, cell-based. The method in brief: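 The Caspase-Glo 3/7 assay was run in suspension. siRNA-transfected 12Z cells (48 hr), drug-treated for 24 hr, were seeded at 10,000 cells/well on cell-repellent plates in serum-free DMEM/F12 with A-485 or vehicle. After 24 hr, Caspase-Glo reagent was added 1:1 and incubated 1 hr at 37°C before reading luminescence.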

Data set [8] deals with 12Z. Description: Induction of cell death in human 12Z cells transfected with shARID1A assessed as increase in ratio of dead to live cells at 100 nM after 16 hrs by Matrigel based analysis. Format: functional. The method, boiled down: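 12Z cells were siRNA-transfected and drug-treated 24 h post-transfection. At 48 h, 10,000 cells in 0.3 mg/mL Matrigel were seeded on Matrigel-coated wells in serum-free medium with 100 nM A-485 or vehicle.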

The target of data set [9] is Histone acetyltransferase p300 (Homo sapiens) (UniProt Q09472). Description: Inhibition of P300 in human 12Z cells assessed as reduction in H3K27ac expression at 316 nM for 24 hrs by western blot analysis. Format: cell-based. The method, boiled down: as §1
The nature of data set [10]: Cytotoxicity against human 12Z cells assessed as reduction in cell viability after 72 hrs at 0.01 to 100 uM by calcein-AM stainig based fluorescence assay. Conditions: dose 0.01-100 µM. Type of data set: toxicity. The method, boiled down:
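12Z cells seeded at 4,000 cells/well, transfected 24 h later, then drug-treated 24 h after transfection for 48–72 hr. Viable cells were read after 1 h with 2 μg/mL calcein-AM as fluorescence.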

The nature of data set [11]: Cytotoxicity against human 12Z cells transfected with control shRNA assessed as reduction in cell viability at 0.01 to 100 uM after 72 hrs by crystal violet staining fluorescence assay. Format: toxicity, cell-based. The following applies: dose 0.01-100 µM.
The test system of data set [12] is 12Z. Description: Growth inhibition of human 12Z cells transfected with shARID1A assessed as reduction in cell viability at 0.01 to 100 uM after 72 hrs by crystal violet staining fluorescence assay. Type of data set: functional, cell-based. Conditions: dose 0.01-100 µM.
For data set [13], the target named is Histone acetyltransferase p300 (Homo sapiens) (UniProt Q09472). The data set can be described thus: Inhibition of P300 in human 12Z cells transfected with shARID1A assessed as affected in H3K27ac expression at 1 uM for 24 hrs by CUT and run analysis. Type of data set: cell-based.
For data set [14] the target is unchanged. The data set can be described thus: Inhibition of P300 in human 12Z cells transfected with shARID1A assessed as decrease in SERPINE1 RNA expression at 100 nM by RNA-seq analysis. Type of data set: cell-based.
Data set [15] has the same target. The data set can be described thus: Inhibition of P300 in human 12Z cells transfected with shARID1A assessed as decrease in SERPINE1 RNA expression at 100 nM for 24 hrs by Western blot analysis. Type of data set: cell-based.

Active and inactive are the calls of the source. The rule behind the calls is not given here.

In the case of `CNC(=O)Nc1ccc2c(c1)CC[C@@]21OC(=O)N(CC(=O)N(Cc2ccc(F)cc2)[C@@H](C)C(F)(F)F)C1=O` [A-485], the inhibition entry (in [1]; with 12Z [5]; in the data set with 12Z [6]; in [9]; in data set [13]; in data set [14]) was “Active” in each case. Also, the inhibition result in data set [15] is “Active”. The values for the IC50 at 6 days in [2] and in data set [3] were 3.32 µM and 3.61 µM, respectively. Moreover, the IC50 in data set [4] is 5.35 µM. Moreover, the outcome with 12Z [7] and in the data set with 12Z [8] was Active. Besides, the Activity result in [10] and in [11] was “Toxic” in each case. Further, in the data set on 12Z [12], the “growth inhibition (GI)” value is “Active”.
